Experiments:
[1] = test system: Rattus norvegicus; experiment: Iron scavenging activity in 59Fe-ferritin-loaded rat assessed as iron mobilization level at 150 to 450 umol/kg, po dosed 1 hr after 59Fe-ferritin injection and measured 24 hrs after 59Fe-ferritin injection by gamma counting method relative to control; format: functional, organism-based
How it was run: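 Male SD rats, 300 g, fasted overnight, given about 1 μC 59Fe-ferritin i.v. under isoflurane. Chelator gavaged 1 h later, then rats housed in metabolic cages; food returned 1 h after dosing. Killed 24 h after 59Fe-ferritin. Urine, faeces, liver and gut gamma-counted. 8 rats per condition.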

[2] = molecular target: T1, Cytochrome P450 1A2 (Homo sapiens, UniProt P05177); experiment: Inhibition of CYP1A2 in human liver microsomes; format: ADME
T1 sequence (P05177 whole entry): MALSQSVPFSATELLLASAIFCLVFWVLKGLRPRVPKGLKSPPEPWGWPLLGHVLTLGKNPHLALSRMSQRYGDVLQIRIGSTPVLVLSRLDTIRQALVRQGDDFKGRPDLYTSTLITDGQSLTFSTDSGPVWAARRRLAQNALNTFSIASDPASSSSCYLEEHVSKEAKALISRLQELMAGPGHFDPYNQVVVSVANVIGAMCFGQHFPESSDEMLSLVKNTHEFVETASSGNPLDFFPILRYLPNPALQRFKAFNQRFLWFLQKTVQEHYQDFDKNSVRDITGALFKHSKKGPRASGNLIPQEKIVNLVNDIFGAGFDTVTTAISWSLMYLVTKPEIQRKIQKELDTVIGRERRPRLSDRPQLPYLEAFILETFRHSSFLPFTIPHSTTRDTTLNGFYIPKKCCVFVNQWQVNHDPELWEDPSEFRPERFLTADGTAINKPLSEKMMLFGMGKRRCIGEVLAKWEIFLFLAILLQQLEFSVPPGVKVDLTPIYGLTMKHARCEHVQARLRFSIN

[3] = molecular target: Cytochrome P450 3A5 (Homo sapiens, UniProt P20815); experiment: Inhibition of CYP3A5 in human liver microsomes; format: ADME
[4] = Ratio of drug level in kidney to plasma in rat at 150 umol/kg, po measured within 10 mins by LC-MS/MS analysis; format: ADME, organism-based; details: kidney and plasma
How it was run: (§1)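 SD rats (half male, half female, n = 6 per group) given a single oral 150 μmol/kg dose. Killed at 10 min, 30 min, 2 h or 6 h; tissues washed in saline, weighed and homogenised in acetonitrile/water 1:9 (125 mg/mL). Tissue levels compared with plasma.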

[5] = Ratio of drug level in stomach to plasma in rat at 150 umol/kg, po measured within 10 mins by LC-MS/MS analysis; format: ADME, organism-based; details: stomach and plasma; how it was run: as §1
[6] = Ratio of drug level in adrenal gland to plasma in rat at 150 umol/kg, po measured within 10 mins by LC-MS/MS analysis; format: ADME, organism-based; details: adrenal gland and plasma; how it was run: as §1
[7] = Drug level in rat adrenal gland at 150 umol/kg, po measured measured up to 6 hrs by LC-MS/MS analysis; format: ADME, organism-based; details: in vivo
How it was run: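 Single oral dose of 150 μmol/kg to SD rats, half male and half female, n=6 per group. Rats decapitated at 10 min, 30 min, 2 h and 6 h. Tissues dissected, saline-washed, weighed and homogenised in acetonitrile/water 1:9 (125 mg/mL). Drug level measured against plasma; mean ± SE.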

[8] = Binding affinity to Ni2+ ion assessed as affinity constant by spectrophotometric titration method
How it was run: (§2)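 Automated spectrophotometric titration with 0.1 M KOH in 0.1 pH steps, 3 min equilibration per step, 50 mm cuvette, iron complexes at ca. 40 µM. Titrated in competition with metal hydrolysis species up to pH 12.0. Hydrolysis constants taken from critical compilations. Iron spectra fitted over 400–700 nm.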

[9] = Binding affinity to Fe2+ ion assessed as affinity constant by spectrophotometric titration method; how it was run: as §2
[10] = test system: Rattus norvegicus; experiment: Iron scavenging activity in iron-overloaded rat assessed as iron removal efficacy at 150 to 300 umol/kg, po relative to deferiprone; format: functional
How it was run: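 Male SD rats (300 g), fasted overnight, given about 1 μC 59Fe-ferritin i.v. under isoflurane; chelator by oral gavage 1 h later; doses 75, 150, 300, 600 and 1200 μmol/kg. Rats housed in metabolic cages, food returned 1 h post-dose; killed 24 h after ferritin injection. Urine, faeces, liver and gut gamma-counted. Iron removal expressed as % efficacy.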

[11] = Toxicity in iron-overloaded rat assessed as drug tolerability at 75 to 1200 umol/kg, po; details: in vivo
[12] = Toxicity in iron-overloaded rat assessed as induction of mortality at 75 to 1200 umol/kg, po; details: in vivo
[13] = AUC (0 to infinity) in Sprague-Dawley rat at 300 umol/kg, po measured up to 1440 mins by LC/MS/MS analysis; format: ADME, organism-based; parameters: dose 300 umol/kg, time infinity, route oral; details: in vivo, 24 h
[14] = Apparent clearance in Sprague-Dawley rat at 600 umol/kg, po measured up to 1440 mins by LC/MS/MS analysis; format: ADME, organism-based; details: in vivo, read-out: CL(app) (converted)
[15] = Apparent volume of distribution in Sprague-Dawley rat at 75 umol/kg, po measured up to 1440 mins by LC/MS/MS analysis; format: ADME, organism-based; details: in vivo, 24 h
[16] = Apparent volume of distribution in Sprague-Dawley rat at 150 umol/kg, po measured up to 1440 mins by LC/MS/MS analysis; format: ADME, organism-based; details: in vivo, 24 h
[17] = Cmax in Sprague-Dawley rat at 75 umol/kg, po measured up to 1440 mins by LC/MS/MS analysis; format: ADME, organism-based; parameters: dose 75 umol/kg, route oral; details: in vivo
[18] = Oral bioavailability in Sprague-Dawley rat at 75 umol/k measured up to 1440 mins by LC/MS/MS analysis; format: ADME, organism-based; details: in vivo, 75 umol/kg
How it was run: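 Sprague-Dawley rats (200-250 g, half male, half female, n = 8 per route), fasted about 12 h. Dosed i.v. via tail vein at 75 μmol/kg or orally at 75-600 μmol/kg. Heparinised blood taken 0-1440 min; plasma protein-precipitated with acetonitrile and assayed by LC/MS/MS; bioavailability from oral vs i.v. exposure.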

[19] = Toxicity in Sprague-Dawley rat assessed as induction of histopathological changes in thymus. at 25 to 116 mg/kg, po dosed daily for 4 weeks during chronic 4 week toxicity test; format: organism-based; details: in vivo, 672 h
[20] = Toxicity in Sprague-Dawley rat assessed as induction of histopathological changes in pancreas at 25 to 116 mg/kg, po dosed daily for 4 weeks and measured after additional 4 weeks period in absence of drug; format: organism-based; details: in vivo, 672 h
[21] = Binding affinity to Co2+ ion assessed as pM value by spectrophotometric titration method
[22] = test system: Mus musculus; experiment: Toxicity in mouse assessed as effect on platelet population at 200 mg/kg, po dosed once daily for 2 months as 5 days per week schedule; details: in vivo, 120 h
[23] = test system: Mus musculus; experiment: Toxicity in mouse assessed as reduction in lymphocytes counts at 200 mg/kg, po dosed once daily for 2 months as 5 days per week schedule; details: in vivo, 120 h
[24] = test system: Mus musculus; experiment: Toxicity in mouse assessed as reduction in erythrocyte population at 200 mg/kg, po dosed once daily for 2 months as 5 days per week schedule; details: in vivo, 120 h

Chain of Cytochrome P450 3A5 (P20815 whole entry): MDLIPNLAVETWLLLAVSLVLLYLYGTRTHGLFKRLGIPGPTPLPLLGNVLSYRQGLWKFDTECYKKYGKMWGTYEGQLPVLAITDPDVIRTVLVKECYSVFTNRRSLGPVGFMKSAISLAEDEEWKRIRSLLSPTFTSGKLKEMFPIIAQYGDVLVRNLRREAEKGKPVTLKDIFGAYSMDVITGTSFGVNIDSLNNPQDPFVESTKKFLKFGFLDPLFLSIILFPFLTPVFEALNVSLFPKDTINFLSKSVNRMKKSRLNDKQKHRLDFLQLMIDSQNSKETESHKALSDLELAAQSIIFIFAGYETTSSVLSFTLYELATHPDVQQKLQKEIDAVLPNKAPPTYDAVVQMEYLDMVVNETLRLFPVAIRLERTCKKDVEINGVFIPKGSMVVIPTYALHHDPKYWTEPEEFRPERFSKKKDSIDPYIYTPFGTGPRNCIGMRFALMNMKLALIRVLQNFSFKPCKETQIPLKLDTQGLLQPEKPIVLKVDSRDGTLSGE

Cc1c(O)c(O)cc[n+]1[C@@H](CO)Cc1ccccc1.[Cl-]
Activity [1]: Dose-dependent effect
IC50 [2]: > 200 µM
IC50 [3]: > 200 µM
Kp at 10 min [4]: 3.3 to 8.8
Kp at 10 min [5]: 3.3 to 8.8
Kp at 10 min [6]: 3.3 to 8.8
Drug uptake [7]: Not Active
log K [8]: 6.92
K [9]: 6.22 pM
log K [9]: 7.32
fold change (FC) [10]: 3.1 - 3.8
Activity [11]: Non-Toxic
Activity [12]: Non-Toxic
AUC [13]: 89800 ng·h/mL
CL/F [14]: 15.2 mL/min/kg
Vz [15]: 7.6 L/kg
Vz [16]: 5.29 L/kg
Cmax [17]: 8670 ng/mL
bioavailability [18]: 82.6%
Activity [19]: Toxic
Activity [20]: Non-Toxic
pM [21]: 6.17
Activity [22]: Non-Toxic
Activity [23]: Non-Toxic
Activity [24]: Non-Toxic

Source: ChEMBL document CHEMBL4376902, “CN128: A New Orally Active Hydroxypyridinone Iron Chelator” (J Med Chem, 2020)
